An excerpt weighted towards active compounds, which were near 2.9% of everything screened.
NRP1-CendR mod = NRP-1/CendR interaction modulation. O14786. FAM-RPARPAR peptide binding to NRP-1, fluorescence polarization. inhibition, % at 25 µM. 360,000 compounds, 0.85% hits. AID 602438;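 active = inhibition or corrected inhibition above about 18%, plus a signal ratio from 0.5 to 1.5, limit read from the data, passing the limit was not always enough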
CRFR2-BP antag = blocks CRF-induced signaling of the CRF-BP/CRF-R2 complex. HEK293 CRF-R2/CRF-BP, CRF-induced calcium fluorescence. inhibition, % at 11.8 µM. 350,000 compounds, 0.59% hits;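 active = inhibition of the ligand-induced calcium signal above about 50% at the single tested concentration, limit read from the data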
DDE Tn7 FP inh = DD(E)-Tn7 binding inhibition, primary FP screen; inhibition, % at 8.3 µM; FP displacement of FITC-Tn7 peptide from fibrin DD(E); 0% = median of compound wells per plate; 370,000 compounds, 0.13% hits; P02675; AID 720508;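 active = inhibition above the mean of compounds falling within the control limits plus 3 SD of them, cut at about 14% in these data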
Target sequence (P02675 whole entry, looked up): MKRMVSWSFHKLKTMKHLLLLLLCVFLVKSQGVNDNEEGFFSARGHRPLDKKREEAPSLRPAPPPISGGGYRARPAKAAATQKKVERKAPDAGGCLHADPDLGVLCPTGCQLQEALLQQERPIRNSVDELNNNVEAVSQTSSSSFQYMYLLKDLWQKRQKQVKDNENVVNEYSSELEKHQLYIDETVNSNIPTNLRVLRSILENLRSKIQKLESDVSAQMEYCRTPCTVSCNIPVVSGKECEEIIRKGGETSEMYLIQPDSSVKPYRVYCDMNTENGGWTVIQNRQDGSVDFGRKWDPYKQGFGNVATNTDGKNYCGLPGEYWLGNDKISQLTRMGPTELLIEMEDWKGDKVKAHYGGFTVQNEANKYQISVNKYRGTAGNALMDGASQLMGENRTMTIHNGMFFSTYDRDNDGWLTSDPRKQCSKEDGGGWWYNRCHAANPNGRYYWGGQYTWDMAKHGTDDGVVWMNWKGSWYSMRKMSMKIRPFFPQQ
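Measure: % inhibition scaled between sample-field median and high-control FP; Test system: human fibrin DD(E); Quantity: 2 µM final DD(E) protein; Doses: one dose, 8.3 µM nominal; Schedule: compound with protein 10 min, then 3 h after probe, room temperature; Detection: fluorescence polarization; Medium: Tris buffer with calcium and detergent, pH 7.8.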
DDE Tn6 FP inh = DD(E)-Tn6 binding inhibition, primary FP screen; P02675; Fibrin DD(E) TRITC-Tn6 fluorescence polarization displacement; inhibition, % at 8.3 µM; 370,000 compounds, 0.21% hits; AID 720509;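 active = inhibition above a per-campaign cutoff: mean of compounds within control limits plus 3 SD, cut at about 15% in these data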
CRFR2-BP ag = CRF-BP/CRF-R2 complex agonism; 350,000 compounds, 0.46% hits; activation, % at 13.2 µM; AID 588473; HEK293 CRF-R2/CRF-BP, calcium dye fluorescence (FLIPR); percent of saturating CRF peptide response;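 active = activation of at least 50%, plus an integration ratio under a set limit after plate pattern correction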
proKLK7 act = activators of human kallikrein-7 zymogen; AID 652039; purified proKLK7, EDANS-DABCYL substrate fluorescence; 100% is mature enzyme control, 0% vehicle; P49862; 370,000 compounds, 0.9% hits; activation, % at 7 µM;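 active = activation above the mean of all tested compounds plus 3 SD, computed per campaign excluding outliers beyond control limits, cut at about 13% in these data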
A number is an active result; i = inactive; nt = no result shown.

SMILES | NRP1-CendR mod | CRFR2-BP antag | DDE Tn7 FP inh | DDE Tn6 FP inh | CRFR2-BP ag | proKLK7 act
O=C(CC(=O)c1ccccc1)Nc1ccc([N+](=O)[O-])cc1 | 25.4 | i | i | i | i | i
COc1ccc([C@H]2/C=C\CN(S(C)(=O)=O)[C@@H](C)C(=O)N2Cc2ccc(F)cc2)cc1 | 22 | i | i | i | i | i
COc1ccc(-c2[nH]c(-c3ccc(C(=O)O)cc3)nc2-c2ccccc2)cc1 | i | i | i | i | i | i
Cc1ccsc1C(=O)N1CCCC(CO)(Cc2ccccc2F)C1 (stereo not drawn) | 20.9 | i | i | i | i | i
C[C@@H]1CNCCN1c1ccc(N2CCS(=O)(=O)CC2)c(C#N)c1 | nt | nt | i | i | nt | i
CCn1c(SCC(=O)Nc2ccccc2-c2ccccc2)nnc1-c1ccc(Cl)cc1 | nt | nt | i | i | nt | i
Cc1ccc(Cn2c(=N)c(C(=O)NCC3CCCO3)cc3c(=O)n4cccc(C)c4nc32)cc1 (stereo not drawn) | i | i | i | i | i | i
C=CCN1C(=O)c2cccc3c(Br)ccc(c23)C1=O | i | i | i | i | i | i
CC(C)(C)OC(=O)N1CCN(c2ccc(CNC(=O)c3ccc(Cl)cc3)cc2)CC1 | i | 50 | i | i | i | i
S=C(Nc1ccc(Cl)cc1Cl)Nc1ccccc1Oc1ccccc1 | i | i | nt | nt | i | nt
COc1cc(C(=O)NCc2ccncc2)cc(OC)c1OC | i | i | i | i | i | i
CC(=O)OCCC(CC(C)C)NC(=O)[C@H](CC(C)C)NC(=O)OCc1ccccc1 (stereo partly drawn) | nt | nt | i | i | nt | nt
CN(C)CCCN1C(=O)C(O)=C(C(=O)c2cc3ccccc3o2)C1c1ccccc1 (stereo not drawn) | i | i | i | i | i | i
CCCCn1c(-c2ccco2)nc2oc3ccccc3c(=O)c2c1=O | i | i | i | i | i | i
O=c1[nH]c(CN2CCN(c3ccccc3Cl)CC2)nc2ccsc12 | i | i | i | i | i | i
Cc1nn(CCc2nn[nH]n2)c2nc(-c3ccc(C4CCCCC4)cc3)cc(C(F)(F)F)c12 | i | 87 | i | i | i | i
COc1ccc(CNS(=O)(=O)/C=C/c2ccc(OC)cc2CNC(=O)OC(C)(C)C)cc1 | nt | nt | i | i | nt | i
Cc1cc(C)nc(SCCC(=O)Nc2ccccc2C)n1 | i | 74.6 | i | i | i | i
CC1=Nc2ccccc2/C1=C\c1nc(-c2ccc(C(F)(F)F)cc2)oc1O | i | i | i | i | 121 | i
CCN(CC)C(=O)Cn1c2ccccc2c2nc3n(c(=O)c21)CCS3 | nt | nt | i | i | nt | nt
CCOC(=O)c1ccc(CNC(=O)Cn2nnc(-c3ccccc3F)n2)o1 | i | i | i | i | i | i
COc1ccc(N2CCN(CCCNC(=O)Cc3ccc(C(F)(F)F)cc3)CC2)cc1 | nt | nt | i | i | nt | i
O=S1(=O)C=CCN1Cc1cn(Cc2ccccc2)nn1 | nt | nt | i | i | nt | i
CCOc1ccc(S(=O)(=O)Nc2ccc(C(=O)NCC(C)(C)N3CCOCC3)cc2)cc1 | 21 | i | i | i | i | i
Nc1ccc(C(=O)Nc2ccccc2C(=O)O)cc1 | i | i | i | i | i | i
SMILES | NRP1-CendR mod | CRFR2-BP antag | DDE Tn7 FP inh | DDE Tn6 FP inh | CRFR2-BP ag | proKLK7 act
Cc1ccc(/C=C/C(=O)Nc2ccc(S(N)(=O)=O)cc2)o1 | i | i | i | i | i | i
O=C(/C=C/c1cccnc1)c1ccc([N+](=O)[O-])cc1 | i | i | i | i | i | i
COc1ccc(CCn2c(=N)c(C(=O)NCCN3CCOCC3)cc3c(=O)n4cccc(C)c4nc32)cc1OC | i | i | i | i | i | i
CN1CCCC(OC(=O)c2cccc(Cl)c2)C1 (stereo not drawn) | 30 | i | i | i | i | i
CC1=C(C(=O)NCc2ccc(Cl)cc2)C2(CCC(C)CC2)OC1=O (stereo not drawn) | 37.1 | i | i | i | i | i
COC(=O)C(OC(=O)c1ccccc1)C(C)Br (stereo not drawn) | i | 63 | i | i | i | i
CC1=C(C(=O)NCc2ccccn2)C2(CCC(C)CC2)OC1=O (stereo not drawn) | i | 65.9 | i | i | i | i
CCOc1ccc(NS(=O)(=O)c2ccc(NC(=O)C3CC3)cc2)cc1 | i | i | i | i | i | i
Cc1noc2c1C(c1ccc(N(C)C)cc1)C1=C(CC(C)(C)CC1=O)N2 (stereo not drawn) | i | i | i | i | i | i
COc1ccc(/C=C2\CC/C(=C\c3ccc(OC)cc3OC)C2=O)c(OC)c1 | i | i | i | i | 88.2 | i
CN(c1cccc(Cl)c1)S(=O)(=O)c1cccc(C(=O)NCc2ccncc2)c1 | 24.0 | i | i | i | i | i
CCc1ccc(NC(=O)CSc2nc(N)c(NC(=O)c3ccc(F)c(F)c3)c(=O)[nH]2)cc1 | i | 52 | i | i | i | i
O=C(O)c1ccccc1NC(=O)c1ccccc1Nc1ccccc1 | i | 52.1 | i | i | i | i
O=C(O)C1C(C(=O)Nc2ccc(Cl)cc2)C2C=CC1C21CC1 (stereo not drawn) | 28 | i | i | i | i | i
Cc1ccc(S(=O)(=O)Nc2nc3ccccc3nc2NCc2ccco2)cc1 | i | i | i | 43.9 | i | i
COc1ccc(NC(=O)Cn2nnc(C(=O)Nc3ccccc3C)c2N)cc1 | 19 | i | i | i | i | i
C=CCOc1ccccc1C1C2=C(CC(C)(C)CC2=O)Nc2c1c(=O)n(C)c(=O)n2C (stereo not drawn) | i | i | i | i | i | i
COc1ccc(C(=O)Nc2cc(Cl)c(Br)cc2C(=O)O)cc1 | nt | nt | i | i | nt | nt
CC(C)N1CCCCC(NC(=O)c2ccc(F)cc2)C1=O (stereo not drawn) | nt | nt | i | i | nt | i
CCOc1ccc(C(=O)OCC(=O)Nc2ccc3c(c2)OCCO3)cc1OC | 24.6 | i | i | i | i | i
O=C(NC1CCCCN(Cc2cccc(C(F)(F)F)c2)C1=O)c1ccc(Cl)c(Cl)c1 (stereo not drawn) | nt | nt | i | i | nt | i
CC1CCN(C(=O)c2nc[nH]c2C(=O)N2CCC(C)CC2)CC1 | 36 | i | i | i | i | i
CCOc1ccc(NS(=O)(=O)c2ccc(C(=O)N3CCCC(C)C3)cc2)cc1 (stereo not drawn) | i | i | i | i | 55 | i
C=CCN(C)CC#Cc1ccc(C)cc1 | nt | nt | i | i | nt | i
O=C(COc1cccc(Cl)c1)Nc1ccc(N2CCOCC2)cc1 | i | 80 | i | i | i | i
Cc1ccc2c(c1)Sc1c(ccc3ccccc13)N2 | 48 | i | i | i | i | i
O=C(OCCCN1CCC2(CCCCC2)C1=O)c1ccccc1 | nt | nt | i | i | nt | i

Assay outcomes: PubChem, several laboratories
